Assay results published in ChEMBL document CHEMBL2029252, “Pharmacophore-based small molecule CXCR4 ligands” (Bioorg Med Chem Lett, 2012).
Calls of active or inactive are those of the source. No cut-off for these calls is given here.

Key:
[1] = test system: Human immunodeficiency virus 1; experiment: Antiviral activity against X4-tropic HIV1 NL4.3 infected in human MT4 cells assessed as protection from virus-induced cytopathogenicity; format: functional, organism-based; settings: Human immunodeficiency virus 1, NL4.3, MT4
Procedure, shortened: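 MT-4 cells infected with X4 HIV-1 strain NL4-3; readout is protection from virus-induced cytopathogenicity. EC50 = concentration giving 50% protection, mean of at least three independent experiments.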

[2] = Cytotoxicity against human MT4 cells assessed as reduction of cell viability; format: cell-based
[3] = target: C-X-C chemokine receptor type 4 (Homo sapiens) (UniProt P61073); experiment: Displacement of [125I]-CXCL12 from CXCR4 expressed in human Jurkat cells at 10 uM relative to T140; format: cell-based
Procedure, shortened: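 Competition for [125I]-CXCL12 binding to Jurkat cells, test compounds at 10 µM. Percent inhibition expressed relative to that given by the reference peptide T140, set at 100%.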

[4] = test system: Human immunodeficiency virus 1; experiment: Antiviral activity against R5-tropic HIV1 NL(AD8) infected in human PM1 cells expressing CCR5 assessed as protection from virus-induced cytopathogenicity at < 100 uM; format: functional, organism-based
[5] = test system: Human immunodeficiency virus 1; experiment: Antiviral activity against R5-tropic HIV1 NL(AD8) infected in human PM1 cells expressing CCR5 assessed as protection from virus-induced cytopathogenicity; format: functional, organism-based; settings: Human immunodeficiency virus 1, NL(AD8)

Sequence of C-X-C chemokine receptor type 4 (Homo sapiens) (P61073 whole entry): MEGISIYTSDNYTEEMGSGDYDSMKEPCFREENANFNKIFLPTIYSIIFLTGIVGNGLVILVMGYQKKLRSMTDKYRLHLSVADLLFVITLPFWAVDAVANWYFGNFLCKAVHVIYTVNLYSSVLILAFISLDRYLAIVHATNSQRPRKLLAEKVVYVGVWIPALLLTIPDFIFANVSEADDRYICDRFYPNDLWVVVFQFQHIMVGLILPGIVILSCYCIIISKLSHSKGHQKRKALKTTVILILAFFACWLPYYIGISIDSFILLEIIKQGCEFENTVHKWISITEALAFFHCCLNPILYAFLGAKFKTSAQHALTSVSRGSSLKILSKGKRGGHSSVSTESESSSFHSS

Row | EC50 [1] | inhibition [3] | EC50 [5] | Compound | CC50 [2] | Activity [4]
1 | > 20 µM | 25% | – | C[C@H](NC(=O)[C@H](CCCNC(=N)N)NC(=O)c1ccc(CN(CCc2ccccn2)Cc2ccc(F)cc2)cc1)c1cccc2ccccc12 | 24 µM | –
2 | > 4 µM | 4% | – | C[C@@H](NC(=O)[C@H](CCCNC(=N)N)NC(=O)c1ccc(CN(CCc2ccccn2)Cc2ccc(F)cc2)cc1)c1cccc2ccccc12 | 23 µM | –
3 | 13 µM | 60% | – | C[C@H](NC(=O)[C@H](CCCNC(=N)N)NC(=O)c1ccc(CN(CCc2cccnc2)Cc2ccc(F)cc2)cc1)c1cccc2ccccc12 | 65 µM | inactive
4 | – | 12% | – | C[C@@H](NC(=O)[C@H](CCCNC(=N)N)NC(=O)c1ccc(CN(CCc2ccncc2)C(=O)c2ccc(F)cc2)cc1)c1cccc2ccccc12 | – | –
5 | > 20 µM | 6% | – | C[C@@H](NC(=O)[C@H](CCCNC(=N)N)NC(=O)c1ccc(CN(CCc2ccccn2)C(=O)c2ccc(F)cc2)cc1)c1cccc2ccccc12 | 41 µM | –
6 | 10 µM | 20% | – | C[C@H](NC(=O)[C@H](CCCNC(=N)N)NC(=O)c1ccc(CN(CCc2ccncc2)Cc2ccc(F)cc2)cc1)c1cccc2ccccc12 | 44 µM | inactive
7 | > 4 µM | 16% | – | C[C@H](NC(=O)[C@H](CCCNC(=N)N)NC(=O)c1ccc(CN(CCc2ccc(F)cc2)Cc2ccccn2)cc1)c1cccc2ccccc12 | 9.9 µM | –
8 | 11 µM | 79% | – | C[C@@H](NC(=O)[C@H](CCCNC(=N)N)NC(=O)c1ccc(CN(CCc2ccc(F)cc2)Cc2cccnc2)cc1)c1cccc2ccccc12 | 47 µM | inactive
9 | 0.33 µM | 100% | – | C[C@H](NC(=O)[C@H](CCCNC(=N)N)NC(=O)c1ccc(CNCc2ccccn2)cc1)c1cccc2ccccc12 | 80 µM | –
10 | – | 0% | – | C[C@@H](NC(=O)[C@H](CCCNC(=N)N)NC(=O)c1ccc(CN(CCc2ccncc2)CCc2ccc(F)cc2)cc1)c1cccc2ccccc12 | – | –
11 | – | 100% | – | N=C(N)NCCC[C@@H]1NC(=O)[C@H](CCCNC(=N)N)NC(=O)[C@@H](Cc2ccc(O)cc2)NC(=O)CNC(=O)[C@H](Cc2ccc3ccccc3c2)NC1=O | > 10 µM | –
12 | – | 24% | – | C[C@@H](NC(=O)[C@H](CCCNC(=N)N)NC(=O)c1ccc(CN(CCc2cccnc2)Cc2ccc(F)cc2)cc1)c1cccc2ccccc12 | – | –
13 | > 4 µM | 23% | – | C[C@H](NC(=O)[C@H](CCCNC(=N)N)NC(=O)c1ccc(CN(CCc2ccc(F)cc2)CCc2ccccn2)cc1)c1cccc2ccccc12 | 13 µM | –
14 | – | 44% | – | C[C@@H](NC(=O)[C@H](CCCNC(=N)N)NC(=O)c1ccc(CN(CCc2ccc(F)cc2)Cc2ccncc2)cc1)c1cccc2ccccc12 | – | –
15 | > 20 µM | 3% | – | C[C@@H](NC(=O)[C@H](CCCNC(=N)N)NC(=O)c1ccc(CN(Cc2ccccn2)C(=O)c2ccc(F)cc2)cc1)c1cccc2ccccc12 | 38 µM | –
16 | > 20 µM | 25% | – | C[C@H](NC(=O)[C@H](CCCNC(=N)N)NC(=O)c1ccc(CN(CCc2ccncc2)C(=O)c2ccc(F)cc2)cc1)c1cccc2ccccc12 | 47 µM | –
17 | 8 µM | 16% | – | C[C@H](NC(=O)[C@H](CCCNC(=N)N)NC(=O)c1ccc(CN(Cc2ccncc2)Cc2ccc(F)cc2)cc1)c1cccc2ccccc12 | 44 µM | inactive
18 | – | 15% | – | C[C@@H](NC(=O)[C@H](CCCNC(=N)N)NC(=O)c1ccc(CN(CCc2ccc(F)cc2)Cc2ccccn2)cc1)c1cccc2ccccc12 | – | –
19 | > 20 µM | 13% | – | C[C@H](NC(=O)[C@H](CCCNC(=N)N)NC(=O)c1ccc(CN(Cc2ccncc2)C(=O)c2ccc(F)cc2)cc1)c1cccc2ccccc12 | 51 µM | –
20 | > 20 µM | 14% | – | C[C@H](NC(=O)[C@H](CCCNC(=N)N)NC(=O)c1ccc(CN(Cc2cccnc2)C(=O)c2ccc(F)cc2)cc1)c1cccc2ccccc12 | 57 µM | –
21 | – | 32% | – | C[C@H](NC(=O)[C@H](CCCNC(=N)N)NC(=O)c1ccc(CN(CCc2cccnc2)C(=O)c2ccc(F)cc2)cc1)c1cccc2ccccc12 | – | –

Row | EC50 [1] | inhibition [3] | EC50 [5] | Compound | CC50 [2] | Activity [4]
22 | – | 51% | – | C[C@H](NC(=O)[C@H](CCCNC(=N)N)NC(=O)c1ccc(CN(CCc2ccncc2)CCc2ccc(F)cc2)cc1)c1cccc2ccccc12 | – | –
23 | – | 35% | – | C[C@H](NC(=O)[C@H](CCCNC(=N)N)NC(=O)c1ccc(CN(CCc2ccc(F)cc2)CCc2cccnc2)cc1)c1cccc2ccccc12 | – | –
24 | > 20 µM | 0% | – | C[C@@H](NC(=O)[C@H](CCCNC(=N)N)NC(=O)c1ccc(CN(Cc2ccc(F)cc2)Cc2ccccn2)cc1)c1cccc2ccccc12 | 35 µM | –
25 | – | 22% | – | C[C@@H](NC(=O)[C@H](CCCNC(=N)N)NC(=O)c1ccc(CN(CCc2cccnc2)C(=O)c2ccc(F)cc2)cc1)c1cccc2ccccc12 | – | –
26 | > 20 µM | 6% | – | C[C@@H](NC(=O)[C@H](CCCNC(=N)N)NC(=O)c1ccc(CN(Cc2ccncc2)C(=O)c2ccc(F)cc2)cc1)c1cccc2ccccc12 | 45 µM | –
27 | > 20 µM | 12% | – | C[C@@H](NC(=O)[C@H](CCCNC(=N)N)NC(=O)c1ccc(CN(Cc2ccncc2)Cc2ccc(F)cc2)cc1)c1cccc2ccccc12 | 39 µM | –
28 | 0.058 µM | – | – | Cc1cn([C@H]2C[C@H](N=[N+]=[N-])[C@@H](CO)O2)c(=O)[nH]c1=O [ZIDOVUDINE] | 100 µM | –
29 | > 20 µM | 36% | – | C[C@H](NC(=O)[C@H](CCCNC(=N)N)NC(=O)c1ccc(CN(Cc2ccccn2)C(=O)c2ccc(F)cc2)cc1)c1cccc2ccccc12 | 37 µM | –
30 | > 20 µM | 0% | – | C[C@H](NC(=O)[C@H](CCCNC(=N)N)NC(=O)c1ccc(CN(CCc2ccccn2)C(=O)c2ccc(F)cc2)cc1)c1cccc2ccccc12 | 43 µM | –
31 | > 11 µM | 69% | – | C[C@@H](NC(=O)[C@H](CCCNC(=N)N)NC(=O)c1ccc(CN(CCc2ccc(F)cc2)CCc2cccnc2)cc1)c1cccc2ccccc12 | 11 µM | inactive
32 | > 20 µM | 11% | – | C[C@@H](NC(=O)[C@H](CCCNC(=N)N)NC(=O)c1ccc(CN(Cc2cccnc2)C(=O)c2ccc(F)cc2)cc1)c1cccc2ccccc12 | 45 µM | –
33 | > 20 µM | 13% | – | C[C@@H](NC(=O)[C@H](CCCNC(=N)N)NC(=O)c1ccc(CN(CCc2ccc(F)cc2)CCc2ccccn2)cc1)c1cccc2ccccc12 | 27 µM | –
34 | – | 36% | – | C[C@H](NC(=O)[C@H](CCCNC(=N)N)NC(=O)c1ccc(CN(CCc2ccc(F)cc2)Cc2cccnc2)cc1)c1cccc2ccccc12 | – | –
35 | > 20 µM | 27% | – | C[C@H](NC(=O)[C@H](CCCNC(=N)N)NC(=O)c1ccc(CN(Cc2ccc(F)cc2)Cc2cccnc2)cc1)c1cccc2ccccc12 | 41 µM | –
36 | – | 16% | – | C[C@@H](NC(=O)[C@H](CCCNC(=N)N)NC(=O)c1ccc(CN(CCc2ccncc2)Cc2ccc(F)cc2)cc1)c1cccc2ccccc12 | – | –
37 | > 20 µM | 6% | – | C[C@@H](NC(=O)[C@H](CCCNC(=N)N)NC(=O)c1ccc(CN(Cc2ccc(F)cc2)Cc2cccnc2)cc1)c1cccc2ccccc12 | 37 µM | –
38 | > 4 µM | 30% | – | C[C@H](NC(=O)[C@H](CCCNC(=N)N)NC(=O)c1ccc(CN(Cc2ccc(F)cc2)Cc2ccccn2)cc1)c1cccc2ccccc12 | 11 µM | –
39 | 7.4 µM | – | – | C[C@@H](NC(=O)[C@H](CCCNC(=N)N)NC(=O)c1ccc(CNC(=O)c2ccc(C(F)(F)F)cc2)cc1)c1cccc2ccccc12 | 66 µM | –
40 | – | – | 0.055 µM | COC[C@@H](c1ccc(C(F)(F)F)cc1)N1CCN(C2(C)CCN(C(=O)c3c(C)ncnc3C)CC2)C[C@@H]1C [VICRIVIROC] | – | –
41 | – | 26% | – | C[C@H](NC(=O)[C@H](CCCNC(=N)N)NC(=O)c1ccc(CN(CCc2ccc(F)cc2)Cc2ccncc2)cc1)c1cccc2ccccc12 | – | –
